Laboratory results as given in ChEMBL document CHEMBL3228045, “1-(Dichloroacetyl)-1,2,3,4-tetrahydro-6-quinolinol esters. New potent antiamebic agents” (J Med Chem, 1979).

What was measured:
[1] = Antiamebic activity against Entamoeba criceti infected in hamster assessed as reduction of trophozoites in cecum administered intragastric gavage bid for three consecutive days by microscopy; type: functional; details: Caecum, po
Procedure, shortened: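 Vehicle: 10% gelatin suspension, given by intragastric gavage in two split portions daily (morning and afternoon) for 3 consecutive days, dosed as (mg/kg)/day. Colony infection rate was at least 90%. Five hamsters per group at three twofold dose levels. The day after the last dose, cecal-wall scrapings in saline were examined microscopically at 43×. An animal with no trophozoites counted as cleared.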

[2] = Antiamebic activity against trophozoite form of Entamoeba criceti infected in hamster assessed as reduction in spontaneous infection in cecum administered intragastric gavage as single dose by microscopy; type: functional; details: Caecum, po
Procedure, shortened: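 Hamsters with spontaneous Entamoeba criceti infection were given one oral dose of drug. ED50 is reported ± SE in mg/kg po.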

[3] = Antiamebic activity against Entamoeba criceti infected in hamster assessed as reduction of trophozoites in cecum administered intragastric gavage as four dose by microscopy; type: functional; details: Caecum, po
[4] = system: Hamster; experiment: Toxicity in hamster assessed as mortality at 10 mg/kg, po by acute test; type: organism-based; design: dose 10 mg/kg, route oral; details: cricetinae, in vivo
[5] = system: Rattus norvegicus; experiment: Toxicity in rat assessed as mortality at 10 mg/kg, po by acute test; type: organism-based; design: dose 10 mg/kg, route oral; details: in vivo

Structure (SMILES)	ED50 [1] [mg/kg]	further results
O=C(Oc1ccc2c(c1)CCCN2C(=O)C(Cl)Cl)c1ccccc1	0.2	ED50 [2]: 1.6 mg/kg
O=C(C(Cl)Cl)N1CCCc2cc(O)ccc21	1.2	–
O=C(Oc1ccc2c(c1)CCCN2C(=O)C(Cl)Cl)c1cccs1	0.16	ED50 [2]: 4.8 mg/kg
CCCC(=O)Oc1ccc2c(c1)CCCN2C(=O)C(Cl)Cl	0.75	–
CCCCCC(=O)Oc1ccc2c(c1)CCCN2C(=O)C(Cl)Cl	1.75	–
CNC(=O)Oc1ccc2c(c1)CCCN2C(=O)C(Cl)Cl	5.7	–
O=C(C(Cl)Cl)N1CCCc2c1ccc(O)c2Cl	0.5	–
O=C(C(Cl)Cl)N1CCCc2c1ccc(O)c2Br	0.56	–
O=C(Oc1ccc2c(c1Cl)CCCN2C(=O)C(Cl)Cl)c1cccs1	0.22	–
O=C(Oc1ccc2c(c1Cl)CCCN2C(=O)C(Cl)Cl)c1ccco1	0.21	–
O=C(Oc1ccc2c(c1Br)CCCN2C(=O)C(Cl)Cl)c1cccs1	1.24	–
O=C(Oc1ccc2c(c1Br)CCCN2C(=O)C(Cl)Cl)c1ccco1	0.39	–
O=C(CCl)N1CCCc2cc(O)ccc21	2	–
O=C(N1CCCc2cc(O)ccc21)C(Cl)(Cl)Cl	3	–
CN(C(=O)C(Cl)Cl)c1ccc(OC(=O)c2ccco2)cc1 [DILOXANIDE FUROATE]	> 3.2	–
CCOCCN(Cc1ccc(Oc2ccc([N+](=O)[O-])cc2)cc1)C(=O)C(Cl)Cl [ETOFAMIDE]	–	ED50 [3]: 0.38 mg/kg
O=C(Oc1ccc2c(c1)CCCN2C(=O)C(Cl)Cl)c1ccco1 [QUINFAMIDE]	0.2	ED50 [2]: 0.75 mg/kg; Activity [4]: Non-toxic; Activity [5]: Non-toxic
